Bioassay records deposited in PubChem BioAssay by Johns Hopkins Ion Channel Center.
KCNK9 block – blocks the human KCNK9 two-pore domain potassium channel; HEK293 KCNK9, FluxOR thallium flux fluorescence; stronger effect = lower value; B-score at 10 µM; hit rate 1.2% among 310,000; Q9NPC2;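 active means ratio B-score over 3 SD below the library mean, with starting fluorescence within 5 SD of its mean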;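 further: negative B-score means less thallium flux so channel inhibition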
KCNK3 inh – human KCNK3 channel inhibition, primary screen; O14649; CHO-KCNK3 thallium flux, FluxOR fluorescence; stronger effect = lower value; B-score at 10 µM; hit rate 0.84% among 340,000;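 active means B-score under library mean minus 4 SD, starting fluorescence ratio at most library mean plus 5 SD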;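 further: more negative B-score means stronger inhibition of thallium flux through KCNK3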
KCNQ1 act – potentiates or activates the human KCNQ1 potassium channel. CHO-K1 KCNQ1, thallium flux FluxOR fluorescence; stronger effect = higher value. AID 2648. P51787. hit rate 0.35% among 310,000. B-score at 10 µM;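 active means fluorescence ratio B-score, a plate-corrected score, at least three library SD, with initial intensity B-score within 5 SD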
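assay system = CHO-K1 cells stably expressing KCNQ1 | medium = assay buffer, equal DMSO in all wells | timing = 37 °C overnight plating, 90-min dark dye load, 20-min compound pretreatment | measured by = kinetic FluxOR thallium fluorescence, 10-s 1-Hz baseline, 110-s post-stimulus read | measure = fluorescence change relative to baseline, converted to B score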
hERG protect – hERG (human) protection from proarrhythmic block; Q12809; CHO-hERG, FluxOR thallium flux, dofetilide IC70 present; activation (rescue from dofetilide block), less the hit threshold, % at 10 µM; hit rate 0.51% among 310,000; AID 1511;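 active means activation above the mean of controls blocked by dofetilide plus 5 SD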;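 further: thallium influx through hERG after potassium depolarization seen as dye fluorescence rise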
KCNQ1 block – blocks the human KCNQ1 potassium channel. P51787. CHO-K1 KCNQ1, FluxOR thallium flux fluorescence; stronger effect = higher value. B-score at 10 µM. hit rate 1.3% among 310,000. AID 2642;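 active means compounds whose thallium flux B-score, printed positive for inhibition, exceeds three library SD while starting fluorescence stays within three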;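 further: channel opened by potassium depolarization with thallium stimulus after 20 min compound exposure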
Kir21 inh – Kir2.1 (mouse) channel inhibition; P35561; HEK293-Kir2.1, FluxOR thallium flux fluorescence; stronger effect = lower value; B-score at 10 µM; hit rate 0.85% among 310,000; AID 1672;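 active means fluorescence ratio B-score at or below minus 3 SD of library scores, with starting-brightness B-score within 2 SD, cut at about -4.2 in these data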;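 further: channel flux triggered by added potassium and thallium sulfate stimulus; B-score of peak minus minimum fluorescence over baseline after thallium stimulus; more negative B-score means stronger Kir2.1 block with less thallium influx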
Target sequence (P35561 whole entry, looked up): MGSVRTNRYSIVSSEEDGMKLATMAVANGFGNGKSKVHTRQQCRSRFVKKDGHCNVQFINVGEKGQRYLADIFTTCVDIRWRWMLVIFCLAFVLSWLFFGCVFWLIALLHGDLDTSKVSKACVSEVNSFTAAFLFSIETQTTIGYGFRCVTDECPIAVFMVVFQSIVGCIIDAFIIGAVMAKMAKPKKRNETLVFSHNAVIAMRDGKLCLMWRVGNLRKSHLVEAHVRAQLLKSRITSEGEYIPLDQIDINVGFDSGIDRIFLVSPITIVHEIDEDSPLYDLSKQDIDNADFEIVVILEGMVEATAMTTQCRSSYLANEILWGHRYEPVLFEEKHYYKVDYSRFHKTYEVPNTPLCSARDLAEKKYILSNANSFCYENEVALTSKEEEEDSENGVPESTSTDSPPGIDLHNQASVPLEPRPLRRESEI
KCNK3 confirm – confirmation of human KCNK3 two-pore domain potassium channel inhibitors; CHO-KCNK3 thallium flux, FluxOR fluorescence; 0% buffer, 100% carvedilol maximal block; shares compounds with KCNK3 inh; ratio percent of control, % at 10 µM; hit rate 99% among 2,400;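 active means ratio percent of control, averaged over triplicates, above buffer control mean plus 5 SD, cut at about 64% in these data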;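 further: ratio is the fluorescence rise from min to max over baseline after thallium stimulus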
KCNK3 noninduced – KCNK3 inhibitor counter-screen hit in non-induced cells; hit rate 40% among 2,400; non-induced KCNK3 parental cells, FluxOR thallium flux; stronger effect = lower value; AID 651747; shares compounds with KCNK3 inh; thallium flux ratio (lower = more inhibition) at 10 µM;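 active means thallium flux ratio, averaged over three wells, more than 5 SD below the buffer control mean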;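 further: host cells are CHO cells without KCNK3 induction; ratio is peak minus trough fluorescence over baseline then normalized to buffer controls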
* marks the source's active call; other numbers are inactive results; i = inactive; nt = no result given. In the library only some 3.8% were active in any assay of this set; here they are far more common.

SMILES	KCNK9 block	KCNK3 inh	KCNQ1 act	hERG protect	KCNQ1 block	Kir21 inh	KCNK3 confirm	KCNK3 noninduced
O=C(Nc1cc(Cl)ccc1N1CCCCC1)c1cccs1	-7.3*	-14*	i	-2	i	-0.95	128*	0.12*
O=C(/C=C/c1cccc([N+](=O)[O-])c1)NCCSc1ccccc1	i	i	i	-11	i	-0.06	nt	nt
N#CC(c1ccccc1)c1ccc2c(C(F)(F)F)cc(C(F)(F)F)nc2n1 (centres undefined)	i	i	i	-1	i	0.42	nt	nt
CCC(C)c1ccc(NC(=O)Nc2cccnc2)cc1 (centres undefined)	i	-9.7*	i	-16	i	-1.8	119*	0.15*
COc1ccc2cc(C3OCCO3)c(Cl)nc2c1	i	i	i	-10	i	0.84	nt	nt
COc1ccc(C(NCC(=O)NC(C)c2ccc(Cl)cc2)c2ccccc2)cc1 (centres undefined)	i	-9.5*	i	-1	i	0.01	126*	0.12*
O=C(Nc1cccc(NC(=O)c2ccccc2Cl)c1)c1ccc(F)cc1	i	-9.3*	i	-5	i	1.7	95*	i
CC1=CC2=NC(=O)/C(=C\c3cccn3CCOc3ccccc3C)C(=N)N2O1	i	-8.9*	i	-6	i	1.8	115*	0.16*
Cc1ccc(NC(=O)CSc2nc(=O)n(CCN(C)C)c3c2CCCC3)cc1Cl	i	-10*	i	-11	i	-2.1	68*	i
Cc1cc(C(=O)COC(=O)CNC(=O)c2ccco2)c(C)n1Cc1ccco1	i	i	i	-7	i	-0.02	nt	nt
CCOC(=O)C1CCN(C(=O)COC(=O)/C=C/c2cccc(OC)c2OC)CC1	nt	i	nt	nt	nt	nt	nt	nt
Cc1nc2ccccc2c2c1C(=O)N(C(C)C)C2=O	i	i	i	-9	i	0.05	nt	nt
CC1=[N+](C)c2c(ccc3cccnc23)C1(C)C	nt	-12*	nt	nt	nt	nt	119*	i
CCOc1ccc(NC(=O)CN(C)C(=O)CCCOc2ccc(Cl)c(C)c2)cc1OCC	i	-9.9*	i	-6	i	0.44	93*	i
O=C1Nc2ccccc2C12OCC(COc1ccc(Cl)cc1)O2 (centres undefined)	i	-10*	i	-17	i	1.3	108*	i
COc1cccc(CNCc2ccco2)c1O	i	i	i	-3	i	-1.1	nt	nt
Cc1cc(/C=c2/sc3nc4ccccc4n3c2=O)c(C)n1-c1ccccn1	i	i	i	-12	i	-1.9	nt	nt
CCC(C)(C)n1nnnc1C(c1ccccc1)N1CCc2ccccc2C1 (centres undefined)	i	-9.4*	i	-13	i	0.99	110*	i
CCCc1cc(=O)oc2cc(C)cc(OC(C)C(=O)NCCCn3ccnc3)c12 (centres undefined)	i	i	i	-5	i	-1.9	nt	nt
c1cnc(SCCCOc2ccc3ccccc3c2)nc1	i	-10*	i	-8	i	1.2	114*	0.14*
CCCCN=C1CC(C)(C)CC(=O)/C1=C(/O)CCC	i	-11*	i	-10	i	-0.33	100*	i
O=c1cc(CN2CCN(CCO)CC2)c2cc3c(cc2o1)CCC3	i	i	i	-13	i	-1.3	nt	nt
CC(=O)Nc1ccccc1-c1nc2ccc(C(=O)N3CCN(c4cccc(C)c4)C(C)C3)cc2[nH]c1=O (centres undefined)	i	i	i	-8	i	0.69	nt	nt
CCCn1nc([N+](=O)[O-])c(C(C#N)c2nc3ccccc3s2)c(Cl)c1=O (centres undefined)	i	-8.8*	i	-23	14*	-3.1	133*	0.11*
C=C(C)Cn1c(SCC#N)nc2ccccc2c1=O	i	i	i	-8	i	-0.07	nt	nt
SMILES	KCNK9 block	KCNK3 inh	KCNQ1 act	hERG protect	KCNQ1 block	Kir21 inh	KCNK3 confirm	KCNK3 noninduced
CCn1c(NCc2cc(Br)ccc2NS(=O)(=O)c2ccc(C)cc2)nc2ccccc21	i	-11*	i	-9	6*	-0.49	120*	i
Cc1nc(=O)c(-c2ccccc2)c(C)n1-c1ccccc1	i	i	i	0	i	0.85	nt	nt
O=C(Nc1c[nH]c(=O)[nH]c1=O)c1ccc2c(c1)C(=O)N(c1cccc([N+](=O)[O-])c1)C2=O	i	i	i	1	i	1.9	nt	nt
CCN(CC(=O)Nc1c(C(=O)OC)[nH]c2ccc(Cl)cc12)c1ccc2c(c1)OCO2	-7.2*	-9.2*	i	-7	i	-0.3	105*	0.15*
CC1CCc2ccccc2N1C(=O)c1cccs1 (centres undefined)	i	-8.9*	i	-11	i	-1.1	69*	i
CCCCC[C@@H]1C=C(C(=O)O)[C@H](c2ccc(F)cc2)N1S(=O)(=O)c1ccc(C)cc1	nt	i	nt	nt	nt	nt	nt	nt
CCCSc1nnc2c(n1)OC(c1cccn1C)N(C(C)=O)c1ccccc1-2 (centres undefined)	i	-13*	i	-7	i	-1.5	122*	i
CCOc1ccc(N=C2NC(=O)CS2)cc1	i	i	i	-11	i	1.1	nt	nt
Cc1onc(-c2ccc(Cl)cc2Cl)c1-c1csc(COc2ccccc2)n1	i	-9.6*	i	-4	i	-0.45	101*	0.15*
Cc1ccc2[nH]c3c(N4CCN(Cc5ccccc5)CC4)ncnc3c2c1	i	-10*	i	-25	i	-1.8	130*	0.11*
CCC(Sc1nc(N)c(NC(=O)c2ccc(Br)o2)c(=O)[nH]1)C(=O)O (centres undefined)	i	i	i	-8	i	-1.3	nt	nt
Cc1ccc(C(=O)NCC(=O)NC23CC4CC(CC(C4)C2)C3)cc1	i	i	i	-7	i	-0.08	nt	nt
CCOc1ccc(NC(=O)C2CCN(S(C)(=O)=O)CC2)cc1	i	-9.3*	i	-5	i	-1.8	97*	i
Cc1cccc2c1-c1sc(C(=O)N3CCCCC3)cc1CO2	i	-12*	i	-6	i	1.6	90*	i
CCOc1ccc(C(=O)n2cc(C(=O)OC)c3ccccc32)cc1	i	-10*	i	-3	i	-0.83	116*	0.15*
